Test results: the EternaBench riboswitch data

Tested on: MS2 coat protein
Assay: apparent Kd, MS2 coat protein; higher = weaker binding; RNA-MaP array; FMN 200 µM where present
Summary of the method: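 Apparent Kd: the median of filtered binding-curve fits from single clusters. Designs were transcribed on Illumina sequencing-chip clusters by stalled E. coli RNA polymerase and titrated with SNAP-549-labelled MS2 coat protein from 0.7 or 1.5 nM, doubling to 3 µM, in 100 mM Tris-HCl pH 7.5, 80 mM KCl, 4 mM MgCl2, BSA, DTT, yeast tRNA and Tween-20. Each series ran without and then with constant ligand, and green signal was normalised to red-channel RNA signal and control-cluster median Fmax.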

[1] = designed as: ON switch for flavin mononucleotide, no ligand
[2] = ligand present: flavin mononucleotide, designed as: ON switch for flavin mononucleotide
[3] = designed as: OFF switch for flavin mononucleotide, no ligand
[4] = ligand present: flavin mononucleotide, designed as: OFF switch for flavin mononucleotide

Row | Sequence | apparent Kd [1] [nM] | apparent Kd [2] [nM] | apparent Kd [3] [nM] | apparent Kd [4] [nM]
1 | AAUUAAUUGUAGAAGGUACUUAAUUAUGAUAUGUAAGGAUAUACGAUAUUAUUACGACAUGUAUGACAUGAGGAUCACCCAUGU | 12.4 | 9.23 | – | –
2 | AAAUAGUCAGGAUAUACAUGAGGAUCACCCAUGUAAACUUUUAGUUUAAUUUGAAUGUGUAGAAGGGACAUUAA | – | – | 28.1 | 33
3 | AACUGACAUGAGGAUCACCCAUGUCAGGAUAUGAUUUGACGAAAUAAAACACGUCAUAUCAGAAGGGACAUGGA | – | – | 26.5 | 48.6
4 | AUAAUUAUAUAUUUCCCAAGAAUCAGAAGGCGUUACAUGAGGAUCACCCAUGUUUUGUAUAGUAACGAGGAUAUGAUAUGGAAA | – | – | 16.3 | 14.5
5 | GGUACUCAAAGAGUACGGAGUCGAACAUGAGGAUCACCCAUGUAGGAUAUGCUAAGCUUGAAGUUGCAGAAGGACAUGUGCAGC | – | – | 10.7 | 11.1
6 | UAAUUGUGAGGAUAUUCGUAGUACACGGAGACGUGUAUUACGGAGAAGGCACAUGAGGAUCACCCAUGUUCCUU | – | – | 18.2 | 89.4
7 | ACAUGAUCAGGAUAUACAUGAGGAUCACCCAUGUAUUUCAAAAAGGGACUUUCUUUAUGUAGAAGGGAUCUUGU | – | – | 15.8 | 43.1
8 | CAUAUGGGAGGAUAUGCAUAGAUAAAGAAACAUGUUCAACCACAUGAGGAUCACCCAUGUAGAAGGCCCAUAUG | – | – | 29.6 | 162
9 | CCAUGCAUAGCGAUAUGAUCGAGAGAUCAUGUCGCUAAAUUUAGAAGGACAUGAGGAUCACCCAUGUAGGAUAUGGGAGCAUGU | 222 | 49.7 | – | –
10 | GCCAUCGCAUGAGGAUAUGCUCCCGUUUCGGGAGCAGAAGGCAUGUCAUAAGACAUGAGGAUCACCCAUGUGGUUAAGAUGGCA | 335 | 12.4 | – | –
11 | CGCUACGUUUCGUAGCAGUGUCAUCGAGAAGGCCCUGACAUGAGGAUCACCCAUGUUAAAACAUGGGAGGAUAUCGAUGAUACA | 11.7 | 4.87 | – | –
12 | UCCUUGUCCUGAGGAUAUCCGCGGUUCCCAAAAGGAGAAGGCAGGACAUGAGGAUCACCCAUGUACCCAGAAAACGUGCAGAGC | – | – | 9.39 | 33.8
13 | UCAUGAAGGACAGGAUAUGGACAUGAGGAUCACCCAUGUACAUGGGAUUAUAUACUGAAUUUAUACUAGAAGGGUUACAUAAAU | – | – | 44.7 | 30.2
14 | UUAUUAUAUGUAGGAUAUGUAUAUUAUUAUUGUGCAGAAGGACAUGAGGAUCACCCAUGUAUAUUAUUAUUAUAUAUUAUAUAU | – | – | 21.4 | 17.1
15 | GUUCUGCUAGGAUAUGCAUCAACGGGAUAGCCUACGCGGAAACAUGAGGAUCACCCAUGUAGAAGGAGCUGAAC | – | – | 30.3 | 30.6
16 | AAUAGCUGAGGAUAUACAUGAGGAUCACCCAUGUAUUAGUAGGCUGGGAAUAAAUCGUGUAGAAGGCAGGAUGA | – | – | 16 | 27.2
17 | AAUAACAGAGGAUAUACUAUUUUAUGUGUUUGUUAUUUUGAACAUGAGGAUCACCCAUGUAGAAGGCUGAAUAA | – | – | 25 | 27.2
18 | UUAAUUAUACAAGGAUAUCUAUUGUAGUUUCGACUGACAUGAGGAUCACCCAUGUAAAUAUGUUAAGAGAAGGUGUAUUUUAAA | 56.8 | 40.4 | – | –
19 | UUAUUAUAUGUAGGAUAUGCAUAUUAUUAUUAUGCAGAAGGACAUGAGGAUCACCCAUGUAUAUUGUUAUUAUAUAUUAUAUAU | – | – | 25.5 | 37
20 | UUUUUAAAUAUAGGAUAUGGAAACAUGAGGAUCACCCAUGUAUGAUAAGAUAAAUUAUGAUAUAGCCAGAAGGAUAUUAUUUUU | 32.1 | 29.7 | – | –
21 | AUUUUCCUGGCAGGAUAUCUUACACAUGAGGAUCACCCAUGUACAAAAGUGGGAGAAGGGUCGUGGAGGUGUAUAGUCGAAUAG | 79.2 | 36.1 | – | –
22 | AGCUACGUUUCGUAGCAGUGUCAUCGAGAAGGCCUCAUUACAUGAGGAUCACCCAUGUAAGCAUGGGAGGAUAUCGAUGAUACA | 36.5 | 15.6 | – | –
23 | UUGCGGGAUUGAGGAUAUUGAGUACAUAUGUUUAACAUGAGGAUCACCCAUGUGGGUUGCGGUAUCGAGAAGGUAACUUACUAC | 95.8 | 104 | – | –
24 | GUCAGCUCGUGAGGAUAUACAACACUGCUUCGGCAGUGUAUUAUGAUCACAUGAGGAUCACCCAUGUAGAAGGCACGAGCUGAU | – | – | 29.3 | 230
25 | CUUCUUGGGCAAGGAUAUCCUGUGCGGUUCCGGCUCGUGUCUGUCACAUGAGGAUCACCCAUGUGGGAGAAGGUGCCUGCGGUC | – | – | 6.15 | 6.79
26 | AUCAGCUCGUCAGGAUAUACGUCACUGCUUCGGCAGUGUGAAAAGAUCACAUGAGGAUCACCCAUGUAGAAGGGACGAGCUGAU | – | – | 9.15 | 120
27 | GAGCCUAAUGAGAAGGUGUGUAUAAAUUAUAUACAAGGAUAUCGGUCGAGCGUGUUGACAUGAGGAUCACCCAUGUUGAGGCUU | 7.86 | 5.29 | – | –
28 | GUCGGAAACGACAAAAGUAUGGAUCCAGAAGGCAUGAACAUGAGGAUCACCCAUGUCUAAAGAUAUGAGGAUAUGGAUCCAUAC | 6.66 | 4.44 | – | –

Row | Sequence | apparent Kd [1] [nM] | apparent Kd [2] [nM] | apparent Kd [3] [nM] | apparent Kd [4] [nM]
29 | CGGGAGUCAGGAUAUACGAACAUGUCGCCAGAUGUCAAGGUACAUGAGGAUCACCCAUGUAGAAGGGAGGAGAA | – | – | 91 | 54.3
30 | AUUAGUAAUAAGGAUAUCACUAGCUGCGGCUAGUGAGAAGGUAUUACAUGAGGAUCACCCAUGUGAUUAAUUAA | – | – | 76.4 | 418
31 | UGAUCGAGAGAUCUUAGAUUCUGGUAGGAUAUACAACAGUUGCGCUUUACAUGAGGAUCACCCAUGUAGAAGGACUAGAGUCUA | – | – | 7.55 | 8.78
32 | CUACGCUAGGAGAAGGGCUAGAGUGUGAUAUAUUUGCCCGCGAGCACAUGAGGAUCACCCAUGUAGCAGGAUAUCCAAGCCGGU | – | – | 7.59 | 16.8
33 | AAAACUCACGUAGGAUAUCAUUCCUUAAGGUAGUGAGAAGGACGUGACUACAUGUCCUUGAACAUGAGGAUCACCCAUGUAGGC | – | – | 49.5 | 55.4
34 | GUCGGAAACGACAAAAGUAGCAUACGAGAAGGUUGAUCCAAGACAUGAGGAUCACCCAUGUAGUUAGAGGAUAUUGGAUGCUAC | 163 | 116 | – | –
35 | UCGCUGUCAGGAUAUCUUAUAUAGAACAUGAGGAUCACCCAUGUUCAUGUAUUCUGUGAGAGAGAAGGGACUCCUU | – | – | 15 | 17.4
36 | AUAUAUAUAUCAGGAUAUGGACAGGCCUGUUCGUAUUGAGACAGUAACAUGAGGAUCACCCAUGUCCAGAAGGGAUAUAUAUAU | – | – | 93.2 | 55.1
37 | AACGCGUCAGGAUAUGCCAUAAAUUACCUAGUACGACCAUAGCAGAAGGGACAUGAGGAUCACCCAUGUAAAUA | – | – | 40.5 | 28.3
38 | GUAGCAUUCUGAGGAUAUUCAUACCGGAAACGGACAUGAGGAUCACCCAUGUGGCGAAAGCCUUGGAAGAAGGCAGUAUGCUAC | 4.27 | 3.56 | – | –
39 | CGCUAGUCAGGAUAUACGAACAUGUCACCAGACGUGAAGGGACAUGAGGAUCACCCAUGUAGAAGGGACUAGCA | – | – | 90.5 | 267
40 | AGAAACUACGAGAAGGACAUGUGGUCCUUCAGUUACAUGAGGAUCACCCAUGUAGGAUAUCGUAGUUUCAGGAUCGUGAGAUCG | – | – | 40.4 | 20.4
41 | CGUUUGGGAGGAUAUCCAAUAUAUGACAUGAGGAUCACCCAUGUUUCCACUCGUACCUCCGGAGAAGGCCCUGCGU | – | – | 22.9 | 21
42 | GUAGAGUCAGGAUAUACGAGAUCGAAAGAUCUGUGAUCCAUACAUGAGGAUCACCCAUGUAGAAGGGACUCUAC | – | – | 33.7 | 364
43 | GCCAACGCAUGAGGAUAUGCUCCCGUUUCGGGAGCAGAAGGCAUGUCAUAAGACAUGAGGAUCACCCAUGUAGUCAAGAUGGCA | 291 | 16.7 | – | –
44 | GCGUUGUCAGGAUAUUAUCCGUGGACAAUAGUCAGACACGGUAAGAAGGGACAUGAGGAUCACCCAUGUCCUCA | – | – | 17.6 | 27.1
45 | GACAUGGUCCAGAAGGGCUAUCUAUUUAAGUACGAUUUAGAACAGCAUAGCAGGAUAUGGCUAACAUGAGGAUCACCCAUGUUC | 20.5 | 9.26 | – | –
46 | ACUAGGCGAGGAUAUACAUGCUUAACACAGCGAAAGCUGUGACAUGAGGAUCACCCAUGUAGAAGGCGCAAAUA | – | – | 54.1 | 365
47 | GGAUAGGACAAAGGAUAUACGUGCUAGAGAUACUAGCAAAAUUUCCUCACAUGAGGAUCACCCAUGUAGAAGGCUGUCCUAUCG | – | – | 6.93 | 14.7
48 | AGAGCCUCGUGAGGAUAUACAUGAGGAUCACCCAUGUAAAUGGAAUAACGGAGGAAACUCCGAAUGUAGAAGGCACGAGGCUCA | – | – | 79.9 | 966
49 | AUAUAUAUUUAGAAGGACAUGAGGAUCACCCAUGUCGCUGGGCCCGGGAAACCGGGCCCGGCCAUGUAGGAUAUAGAUAUAUAU | – | – | 6.72 | 9.5
50 | UUUUUUAUGUAAGGAUAUCGAUUAUAUACACAUCCUACAUGAGGAUCACCCAUGUUUUAAUUUAUCGAGAAGGUACAUUGUCUG | 34.1 | 36.5 | – | –
51 | UGUGUGUGACAGGAUAUGCUGGUUGUGAGGCGGGUAGAAGGGUCUACAUGAGGAUCACCCAUGUGGCCGGUUGG | – | – | 18.7 | 18.7
52 | AAUAAACUCACAGGAUAUAGCAGAGGUCGCGUGAACUUACAGACGACUAUGCUAGAAGGGUGACCACAUGAGGAUCACCCAUGU | 869 | 149 | – | –
53 | GGUAGAAACAUUAACAUGAGGAUCACCCAUGUCAAAAGAAAUGAGGAUAUCGUAUACAAUGUAUAUGAGAAGGCAUGGUCUACC | 7.78 | 5.77 | – | –
54 | GACUCGCGCACAGGAUAUCCACGGAGCGGACGUGGAGAAGGGUGACAUGAGGAUCACCCAUGUACGUGAGUCUAGAUCACUUCC | 67.2 | 25 | – | –
55 | AGUAUGUACGCAGGAUAUACAUGAGGAUCACCCAUGUGGAACAGUGUAGUACUAGUUGAUCCUCAGUAGAAGGGCGGCCGAAUA | – | – | 49.3 | 62.6
